{"source": "paper PMC11193445", "about": "(International Journal of Nanomedicine, 2024)", "test_system": "MDA-MB-231 cells", "assay": "Dox intracellular localization by confocal microscopy", "format": "cell-based, human", "details": "free Dox 7.5 µM, NF-Dox 50 µM (7.5 µM of Dox), 1 h, 37 °C", "in_short": "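MDA-MB-231 cells were seeded on coverslips at 5×10^4 cells/well and grown 24 h. They were exposed 1 h at 37 °C, washed twice in PBS, fixed 10 min in ice-cold 4% PFA, and mounted in DAPI-containing antifade. Intrinsic Dox fluorescence (RFP channel) and DAPI nuclei were imaged with a 63× oil objective. Images represent three separate experiments.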"}
{"smiles": "COc1cccc2c1C(=O)c1c(O)c3c(c(O)c1C2=O)C[C@@](O)(C(=O)CO)C[C@@H]3O[C@H]1C[C@H](N)[C@H](O)[C@H](C)O1", "note": "[Dox, Doxorubicin]", "values": [{"measurement": "Dox cellular uptake and localization (confocal, red fluorescence)", "value": "not significant"}]}
